Sampled rows, rich in hits. Any-hit rate of the full collection: about 3.5%.
MrgX1 antag = human MrgX1 receptor antagonism, primary screen; Q96LB2; MRGX1-HEK293 calcium flux, Fluo-4, BAM8-22 antagonism; hits give low values; B-score at 10 µM; 310,000 tested, 1.3% active; AID 588676;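 active means calcium-response B-score plate-corrected more than 3 library SD below zero, starting fluorescence within 5 deviations, no agonist response on first addition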;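 further: peak minus trough fluorescence over baseline after final BAM8-22 challenge near maximal dose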
Target sequence (Q96LB2 whole entry, looked up): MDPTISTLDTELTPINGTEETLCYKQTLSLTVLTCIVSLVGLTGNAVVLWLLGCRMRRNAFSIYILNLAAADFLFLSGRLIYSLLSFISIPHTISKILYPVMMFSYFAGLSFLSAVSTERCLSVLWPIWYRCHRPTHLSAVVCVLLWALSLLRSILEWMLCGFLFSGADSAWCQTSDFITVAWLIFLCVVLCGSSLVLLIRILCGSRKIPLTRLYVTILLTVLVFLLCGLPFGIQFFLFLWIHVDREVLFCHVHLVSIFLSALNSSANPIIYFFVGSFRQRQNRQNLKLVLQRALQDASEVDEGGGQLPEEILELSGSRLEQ
MrgX1 agonist = activates human MrgX1 receptor signaling | MrgX1-HEK293 cells, Fluo-4 calcium fluorescence, agonist mode; hits give high values | 310,000 tested, 0.44% active | AID 588627 | Q96LB2 | B-score at 10 µM;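 active means calcium response B-score plate-corrected fluorescence ratio at least 3 library SD, with starting fluorescence B-score inside 5 SD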
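Material: MrgX1-expressing HEK293 cells / Dosing: compound as first of three additions / Incubation: overnight seeding, then 1 h dark dye loading / Signal: Fluo-4 NW calcium fluorescence / Evaluation: B-scored fluorescence response ratio / Benchmarks: positive and negative control wells on each plate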
RGS4 inh = inhibitors of human RGS4. B-score at 10 µM. HEK293 M3R/RGS4 inducible, Fluo-4 calcium flux; hits give high values; triggered by carbachol at its EC20. 310,000 tested, 0.45% active. P49798. AID 463165;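 active means B-score, a plate-corrected calcium signal, over three deviations above library mean, with baseline fluorescence within five deviations of library mean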;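 further: RGS4 expression induced by doxycycline in cells with stable M3 receptor; B-score is computed from the integrated fluorescence ratio over baseline after carbachol; higher B-score means a larger calcium signal and so more RGS4 inhibition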
Target sequence (P49798 whole entry, looked up): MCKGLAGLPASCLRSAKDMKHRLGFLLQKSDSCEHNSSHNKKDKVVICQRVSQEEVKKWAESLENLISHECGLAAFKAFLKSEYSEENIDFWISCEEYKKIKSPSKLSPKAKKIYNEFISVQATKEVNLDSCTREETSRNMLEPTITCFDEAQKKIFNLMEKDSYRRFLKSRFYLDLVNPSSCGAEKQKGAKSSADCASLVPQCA
MrgX1 allo act = allosterically activates human MrgX1 receptor signaling; Q96LB2; MrgX1-HEK293, Fluo-4 calcium flux, FDSS; hits give high values; B-score at 10 µM; AID 588675; 310,000 tested, 0.63% active;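 active means plate-corrected calcium response at least 3 library SD above typical, normal starting fluorescence, not activating the receptor alone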;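 further: compound read alongside a low EC10 to EC30 dose of BAM8-22 agonist; peak minus trough fluorescence over baseline measured at the second addition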
RGS4 act = RGS4 potentiation or activation; B-score at 10 µM; HEK293 M3R/inducible RGS4, carbachol calcium flux Fluo4; hits give low values; AID 463111; 310,000 tested, 0.92% active;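 active means B-score of the integrated calcium signal more than 4 SD below the library mean, with starting fluorescence not abnormally high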;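 further: negative B-score means reduced calcium response which marks RGS4 activation or potentiation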
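Material: M3R-expressing HEK293 line, RGS4 induced by doxycycline | Schedule: Overnight RGS4 induction, 30 min dye load 37 °C, 20 min compound RT | Measured by: Fluo4 fluorescence kinetic imaging of calcium | Read-out: Integrated calcium ratio converted to B score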
MrgX1 ant reconf = confirmation of human MrgX1 receptor antagonists; shares compounds with MrgX1 antag; MrgX1-HEK293, BAM8-22 calcium flux, Fluo-4; hits give low values; remaining BAM8-22 calcium response % of control (hits give low values), % at 10 µM; 2,300 tested, 19% active; AID 602420;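 active means remaining agonist calcium response no higher than 100% minus 3 SD of agonist-only control wells, with starting fluorescence near control levels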;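 further: agonist BAM8-22 given at a near maximal EC90 to ECmax level; peak minus minimum fluorescence divided by baseline after agonist addition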
HEK293 Ca flux = counter-screen for MrgX1 antagonists: effect in parental HEK293 cells. 4,000 tested, 2% active. fluorescence ratio F(max-min)/F0 at 10 µM. Fluo-4 calcium fluorescence, FDSS. AID 624111. shares compounds with MrgX1 antag;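 active means duplicate-averaged calcium fluorescence ratio at least three times the standard deviation of buffer wells, a nonspecific response in parental cells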
HEK293 Ca counter = MrgX1 allosteric activator counter-screen hit in parental HEK293 cells; shares compounds with MrgX1 antag; parental HEK293 calcium flux, Fluo-4 fluorescence ratio; hits give high values; fluorescence ratio F(max-min)/F0 at 10 µM; 4,000 tested, 0.4% active;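 active means calcium fluorescence ratio, averaged over duplicates, at least 3 SD of the buffer-well ratio, meaning a nonspecific response in receptor-free cells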;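 further: untransfected parental HEK293 lacking MrgX1 used as counterscreen for MrgX1 allosteric activators; fluorescence change taken during the second addition on a kinetic imager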
HEK293 Ca cntr2 = MrgX1 activator counter-screen hit in parental HEK293 cells; shares compounds with MrgX1 antag; Fluo-4 calcium fluorescence (FDSS); hits give high values; fluorescence ratio F(max-min)/F0 at 10 µM; 4,000 tested, 8.7% active; AID 624115;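 active means calcium fluorescence ratio at least three times the spread of buffer wells, meaning a non-specific response in parental cells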
Hits are given with their value; i = inactive; nt = no result shown; ! = repeats disagree.

SMILES	MrgX1 antag	MrgX1 agonist	RGS4 inh	MrgX1 allo act	RGS4 act	MrgX1 ant reconf	HEK293 Ca flux	HEK293 Ca counter	HEK293 Ca cntr2
COc1cccc(OC)c1OCCCCN1CCC(Cc2ccccc2)CC1	i	i	i	i	i	nt	nt	nt	nt
COc1ccc(CC(=O)OCC(=O)Nc2ncc(Cl)cc2Cl)cc1	-4.7	i	i	i	i	i	i	i	i
O=C(CCNC(=O)c1ccc([N+](=O)[O-])cc1)Nc1ccc(S(=O)(=O)N2CCOCC2)cc1	i	i	i	i	i	nt	nt	nt	nt
OCC[C@H]1C[C@@H](O)[C@H](O)[C@@]2(CCc3ccccc3CO2)O1	i	i	nt	i	nt	nt	nt	nt	nt
CC(=O)Nc1ccc(S(=O)(=O)/N=C2/NC(=O)/C(=C\c3ccco3)S2)cc1	i	i	i	i	i	nt	nt	nt	nt
O=C(NC1CCCC1)c1cc(COc2ccc3ncccc3c2)on1	i	i	i	i	i	nt	nt	nt	nt
CCOc1ccc(C2C(C#N)=C(N)Oc3cc(C)n(CCN(C)C)c(=O)c32)cc1OCC (centres undefined)	-4.52	i	i	i	i	i	i	i	i
Nc1nonc1-c1noc(N2CCCCC2)n1	-5.5	i	i	i	i	85%	i	i	i
Cc1ccc(Cn2nc(C)c(NC(=O)c3nn(C)cc3Cl)c2C)cc1	-10.2	i	i	i	i	i	i	i	i
Fc1ccc(-c2cn(-c3ccccc3)c3[n+]2CCS3)cc1	i	i	i	i	i	nt	nt	nt	nt
Cc1cccc[n+]1CCCCCCCCCC[n+]1ccccc1C	i	i	i	i	i	nt	nt	nt	nt
COc1ccccc1-n1ccnc(SCC(=O)NCCc2ccccc2)c1=O	i	i	i	i	i	nt	nt	nt	nt
COC(=O)c1sc(-c2ccc(C(C)(C)C)cc2)cc1NC(=O)CCC(=O)O	-6.6	i	i	i	i	58%	i	i	i
CC1CN(C(=O)Nc2ccc(Br)cc2Cl)CC(C)O1 (centres undefined)	-6.4	i	i	i	i	i	i	i	i
Cc1ccc(N(C(=O)CNC(=O)c2ccco2)C(C(=O)NC2CCCC2)c2ccncc2)cc1C (centres undefined)	i	i	i	i	i	nt	nt	nt	nt
CCc1c(C)nc(SCC(N)=O)c(C#N)c1C	-5.65	i	i	i	i	i	i	i	i
CCCCC(=O)NC1=C(C(=O)OC)SCC1	-4.9	i	i	i	i	i	i	i	i
Cc1ccc(CSC2=Nc3ccccc3C3=NC(CC(=O)NCc4ccco4)C(=O)N23)cc1 (centres undefined)	i	i	i	i	i	nt	nt	nt	nt
COc1ccccc1NS(=O)(=O)c1cc(NC(=O)C(C)(C)C)ccc1N1CCOCC1	-4.6	i	i	i	i	82%	i	i	i
Cc1ccc(C)c(NC(=S)NC(NC(=O)N(C)C)C(Cl)(Cl)Cl)c1 (centres undefined)	i	i	i	i	i	nt	nt	nt	nt
Cc1cc(NC(=O)CSc2nnc(-c3ccco3)n2Cc2ccco2)no1	i	i	i	i	i	nt	nt	nt	nt
CN1CCN(c2ccc(Cl)cc2NC(=O)CN2C(=O)NC(C)(c3ccccc3)C2=O)CC1 (centres undefined)	-4.51	i	i	i	i	i	i	i	i
COc1cccc(C(O)c2nc3ccccc3n2C(C)C)c1 (centres undefined)	-6.3	i	i	i	i	i	i	i	i
CCCc1nnc(NC(=O)CCC(=O)NC2CCCc3ccccc32)s1 (centres undefined)	i	i	i	i	i	nt	nt	nt	nt
Cc1ccc(NC2c3ncccc3C(=O)N2Cc2cccs2)cc1 (centres undefined)	i	i	i	i	i	nt	nt	nt	nt
SMILES	MrgX1 antag	MrgX1 agonist	RGS4 inh	MrgX1 allo act	RGS4 act	MrgX1 ant reconf	HEK293 Ca flux	HEK293 Ca counter	HEK293 Ca cntr2
N#CCSc1nnc(Cc2ccc3c(c2)OCO3)o1	-5.4	i	i	i	i	i	i	i	i
O=C(COC(=O)c1cnccn1)NCCc1ccc(Cl)cc1Cl	-5.9	i	i	i	i	i	i	i	i
NS(=O)(=O)c1ccc(Oc2ccc(S(N)(=O)=O)cc2)cc1	i	i	i	i	i	nt	nt	nt	nt
CCC(Sc1nnc(-c2ccco2)n1C)C(=O)Nc1nnc(C)s1 (centres undefined)	i	i	i	i	i	nt	nt	nt	nt
O=S(=O)(c1ccc(NC(=S)N/N=C/c2c3ccccc3cc3ccccc23)cc1)N1CCOCC1	i	i	i	i	i	nt	nt	nt	nt
COc1ccc(CCC(=O)Nc2ccc(Cl)c(S(=O)(=O)N3CCCC3)c2)cc1	-5.94	i	i	i	i	78.1%	i	i	i
CCCCC(=O)Nc1ccc(C(=O)N(CC)c2ccccc2C)cc1	-7	i	i	i	i	i	i	i	i
COC(=O)C1=C(CN2CCSCC2)NC(=O)NC1c1cc(C)ccc1C (centres undefined)	-5.6	i	i	i	i	i	i	i	i
CCN1CCN(CC(=O)N2c3ccccc3Sc3ccccc32)CC1	-5.1	i	i	i	i	i	i	i	i
CC(C)OCCCNc1ncnc2c1[nH]c1ccccc12	-8.4	i	i	i	i	52%	i	i	i
COc1ccc(-n2nnnc2SCC(=O)c2cccc(OC)c2)cc1	-4.64	i	i	i	i	i	i	i	i
COc1ccc2c(c1)OC[C@H]1[C@H]2N2C(=O)c3cc(Br)ccc3NC(=O)[C@@]2(C)[C@H]1c1ccccc1	-7.6	i	nt	i	nt	79%	i	i	i
N#Cc1nc(Cc2ccccc2)oc1NCCN1CCOCC1	-7.5	i	i	i	i	i	i	i	i
CCOC(=O)c1ccc(P(=O)(c2ccccc2)c2ccccc2)cc1	i	i	i	i	i	nt	nt	nt	nt
CC(C)(C)OC(=O)CN1c2cccc3cccc(c23)S1(=O)=O	i	i	i	i	i	nt	nt	nt	nt
O=C1c2ccncc2C(=O)N1CO	-5	i	i	i	i	85%	i	i	i
O=C(NCc1cccs1)c1ccccc1F	-6.2	i	i	i	i	i	i	i	i
Cc1ccccc1-c1nnnn1C1CCS(=O)(=O)C1 (centres undefined)	-6.4	i	i	i	i	i	i	i	i
CSc1nc2ccc3nc(NC(=O)c4ccccc4)sc3c2s1	-7.4	i	i	i	i	i	i	i	i
CCCCN(C(=O)C1CC1)C1CCS(=O)(=O)C1 (centres undefined)	i	i	i	i	i	nt	nt	nt	nt
COc1cccc(CNC(=O)Cn2cccc2)c1	-9.8	i	i	i	i	81.4%	i	i	i
COc1cc2ccccc2nn1	i	i	i	i	i	nt	nt	nt	nt
